According to ChEMBL document CHEMBL2062446, “Design of a Potent CB1 Receptor Antagonist Series: Potential Scaffold for Peripherally-Targeted Agents” (ACS Med Chem Lett, 2012):

System: MDR1
Assay: Apparent permeability from apical to basal side of MDCK cells expressing MDR1
Assay type: ADME, cell-based, Canis lupus familiaris
Details: dog
How it was run: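 MDCK cells transfected with the MDR1 gene were used to assess whether compounds are MDR1 transporter substrates.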

| Compound | Papp A→B [×10⁻⁶ cm/s] |
| --- | --- |
| N#CC1(C(=O)NC2CCCOc3c2nn(-c2ccccc2Cl)c3-c2ccc(Cl)cc2)CC1 (configuration not stated) | 1 |
| COCC(=O)NC1CCCOc2c1nn(-c1ccccc1Cl)c2-c1ccc(Cl)cc1 (racemic) | 9.1 |
| O=C(NC1CCCOc2c1nn(-c1ccccc1Cl)c2-c1ccc(Cl)cc1)C1CCOCC1 (racemic) | 6.8 |
| O=C1CCCN1C1CCCOc2c1nn(-c1ccccc1Cl)c2-c1ccc(Cl)cc1 (racemic) | 11.2 |
| CCNC(=O)NC1CCCOc2c1nn(-c1ccccc1Cl)c2-c1ccc(Cl)cc1 (racemic) | 6.3 |
| O=C(NC1CCCOc2c1nn(-c1ccccc1Cl)c2-c1ccc(Cl)cc1)c1ccno1 (racemic) | 3.2 |
| CS(=O)(=O)CC(=O)NC1CCCOc2c1nn(-c1ccccc1Cl)c2-c1ccc(Cl)cc1 (racemic) | 2.7 |

Next, values leading:

| Papp A→B [×10⁻⁶ cm/s] | Compound |
| --- | --- |
| 8.4 | CC(C)C(=O)N[C@@H]1CCCOc2c1nn(-c1ccccc1Cl)c2-c1ccc(Cl)cc1 |
| 6.6 | O=C(NC1CCCOc2c1nn(-c1ccccc1Cl)c2-c1ccc(Cl)cc1)c1ccon1 (racemic) |
| 14.1 | CC(=O)NC1CCCOc2c1nn(-c1ccccc1Cl)c2-c1ccc(Cl)cc1 (racemic) |
| 6.5 | CCOCC(=O)NC1CCCOc2c1nn(-c1ccccc1Cl)c2-c1ccc(Cl)cc1 (configuration not stated) |
| 7.1 | CC(F)(F)CN1CCOc2c(nn(-c3ccccc3Cl)c2-c2ccc(Cl)cc2)C1=O |
| 6.9 | CC(C)C(=O)NC1CCCOc2c1nn(-c1ccccc1Cl)c2-c1ccc(Cl)cc1 (racemic) |
| 12.1 | CCC(=O)NC1CCCOc2c1nn(-c1ccccc1Cl)c2-c1ccc(Cl)cc1 (racemic) |
| 9.1 | COC(=O)NC1CCCOc2c1nn(-c1ccccc1Cl)c2-c1ccc(Cl)cc1 (racemic) |
| 3 | O=C(NC1CCCOc2c1nn(-c1ccccc1Cl)c2-c1ccc(Cl)cc1)c1cnon1 (racemic) |

System: not listed separately
Assay: 1-Octanol-sodium phosphate buffer partition coefficient, log D of the compound at pH 7.4 after 24 hrs by shake flask method
Assay type: physicochemical
Details: not given

| logD at 24 h | Compound |
| --- | --- |
| 4.1 | CC(F)(F)CN1CCOc2c(nn(-c3ccccc3Cl)c2-c2ccc(Cl)cc2)C1=O |
